Reference: ChEMBL document CHEMBL4699650, “SAR Investigation and Discovery of Water-Soluble 1-Methyl-1,4-dihydroindeno[1,2-c]pyrazoles as Potent Tubulin Polymerization Inhibitors” (J Med Chem, 2020)
Active and inactive are the calls of the source. No cut-off for these calls is given here.

Legend:
HepG2 [1] = assay: Induction of cell cycle arrest in human HepG2 cells assessed as accumulation in S phase at 5 nM incubated for 24 hrs by propidium iodide staining based flow cytometry (reference value: 26.65%); format: functional
[2] = Toxicity in Balb/c nude mouse xenografted with human HepG2 cells assessed as change in body weight at 10 mg/kg, iv administered every 2 days for 21 days (reference value: 7.8 % ); format: organism-based; details: in vivo, 504 h, time 21 day
HepG2 [3] = assay: Induction of apoptosis in human HepG2 cells assessed as PARP cleavage at 2.5 to 20 nM incubated for 24 hrs by western blot analysis; format: functional, cell-based; details: dose nM 2.5-20, time 24.0 hrs
Summary of the method: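 Lysates (20 μg protein) separated by 10% PAGE and blotted to PVDF. Probed for Bax, Bcl-2, cleaved caspase-3 and cleaved PARP, detected by ECL and quantified by densitometry.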

HepG2 [4] = assay: Induction of apoptosis in human HepG2 cells assessed as late apoptotic cells at 5 nM incubated for 12 hrs by Annexin V-PE and 7-AAD staining based flow cytometry (reference value: 2.79%); format: functional
Summary of the method: (§1)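 HepG2 cells seeded at 3 × 10⁵ cells/well, adhered overnight, exposed at 5, 10 or 20 nM for 12 or 24 h. Harvested into Annexin V binding buffer and stained with annexin V-PE and 7-AAD for 15 min at room temperature in the dark, then analysed by flow cytometry. Gates: live (−/−), early apoptotic (+/−), late apoptotic (+/+), necrotic (−/+).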

HepG2 [5] = assay: Induction of cell cycle arrest in human HepG2 cells assessed as accumulation in G2/M phase at 10 nM incubated for 24 hrs by propidium iodide staining based flow cytometry (reference value: 12.59%); format: functional
HepG2 [6] = assay: Induction of apoptosis in human HepG2 cells assessed as necrotic cells at 5 nM incubated for 24 hrs by Annexin V-PE and 7-AAD staining based flow cytometry (reference value: 0.34 %); format: functional; summary of the method: as §1
Tubulin (Homo sapiens) = Tubulin (Homo sapiens) (UniProt P68371+Q9H4B7+P0DPH7+P68366+Q13509+Q71U36+P04350+Q3ZCM7+P07437+P68363+Q9BQE3+Q6PEY2+Q13885+Q9BVA1+Q9BUF5); assay: Induction of microtubule cytoskeleton disruption in human HepG2 cells assessed as microtubule shrinkage to the cell border at 10 nM measured after 24 hrs by Hoechst 33342 staining based immunofluorescence confocal microscopy analysis
Summary of the method: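 Fixed in ice-cold methanol/acetic acid 3:1, permeabilized 0.3% Triton X-100, blocked 5% BSA. Mouse anti-tubulin overnight at 4 °C, then TRITC anti-mouse IgG 2 h at 37 °C. Imaged by laser scanning confocal microscopy.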

HepG2 [7] = assay: Induction of apoptosis in human HepG2 cells assessed as necrotic cells at 20 nM incubated for 12 hrs by Annexin V-PE and 7-AAD staining based flow cytometry (reference value: 0.55 %); format: functional; summary of the method: as §1
[8] = Inhibition of porcine brain tubulin polymerization measured every 60 sec for 60 mins in presence of GTP by fluorescence assay; set-up: species or system Sus scrofa
Summary of the method: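 Fluorescence kit assay using 2 mg/mL porcine brain tubulin with 2 mM MgCl₂, 0.5 mM EGTA, 1 mM GTP and 15% glycerol. Compound at various concentrations preincubated 1 min at 37 °C before adding the tubulin mix. Read at ex 355/em 460 nm every 60 s for 60 min. IC50 is the concentration giving 50% inhibition at 60 min; mean ± SD of ≥3 independent experiments.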

HepG2 [9] = assay: Induction of apoptosis in human HepG2 cells assessed as necrotic cells at 5 nM incubated for 12 hrs by Annexin V-PE and 7-AAD staining based flow cytometry (reference value: 0.55 %); format: functional; summary of the method: as §1
HepG2 [10] = assay: Induction of cell cycle arrest in human HepG2 cells assessed as accumulation in G1 phase at 5 nM incubated for 24 hrs by propidium iodide staining based flow cytometry (reference value: 60.76%); format: functional
HepG2 [11] = assay: Antitumor activity against human HepG2 cells xenografted in Balb/c nude mouse assessed as reduction in tumor volume at 10 mg/kg, iv administered every 2 days for 21 days and measured at 3 days interval during compound dosing; format: functional; set-up: scale not given: the % may be the effect or the level left; details: time 21 day
Summary of the method: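 Nude mice received 200 μL PBS containing HepG2 at 1 × 10⁷ cells/mL subcutaneously in the right armpit. Randomised at 90 mm³ tumour volume, five per group. Compound given iv as a 2.0 mg/mL solution in distilled water, 5 or 10 mg/kg every two days for 21 days, with a water vehicle group. Tumour volume (L × W²/2) and body weight recorded every 3 days. Inhibition = (1 − RTV treated/RTV vehicle) × 100%.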

HepG2 [12] = assay: Antiproliferation activity against human HepG2 cells assessed as cell growth inhibition measured after 72 hrs by MTT assay; format: functional
Summary of the method: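 Cells grown in RPMI-1640 with 10% FBS at 37 °C, 5% CO2, seeded at 4−7 × 10³ cells/well and left to adhere overnight. Exposed to a range of concentrations for 72 h, then MTT (2.5 mg/mL stock) added for 4 h. Formazan dissolved in DMSO and absorbance read at 570 nm. GI50 taken as the concentration giving 50% growth inhibition, reported as mean ± SD of at least three independent experiments.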

HepG2 [13] = assay: Induction of apoptosis in human HepG2 cells assessed as early apoptotic cells at 5 nM incubated for 24 hrs by Annexin V-PE and 7-AAD staining based flow cytometry (reference value: 4.16 %); format: functional; summary of the method: as §1
[14] = Toxicity in Balb/c nude mouse xenografted with human HepG2 cells assessed as adverse signs at 25 mg/kg, po qd administered for 21 days; format: organism-based; details: in vivo, 504 h, time 21 day
Summary of the method: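 Nude mice received 200 μL PBS with HepG2 cells (1 × 10⁷ cells/mL) subcutaneously in the right armpit. At 90 mm³ tumour volume, randomized to 5 per group. Dosed 25 mg/kg as a 2.5 mg/mL distilled-water solution, intragastric once daily for 21 days; distilled water as vehicle. Body weight recorded every 3 days; change given as initial vs end weight.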

HepG2 [15] = assay: Induction of cell cycle arrest in human HepG2 cells assessed as accumulation in G2/M phase at 5 nM incubated for 24 hrs by propidium iodide staining based flow cytometry (reference value: 12.59%); format: functional
HepG2 [16] = assay: Induction of apoptosis in human HepG2 cells assessed as early apoptotic cells at 10 nM incubated for 24 hrs by Annexin V-PE and 7-AAD staining based flow cytometry (reference value: 4.16 %); format: functional; summary of the method: as §1
HepG2 [17] = assay: Induction of apoptosis in human HepG2 cells assessed as early apoptotic cells at 20 nM incubated for 12 hrs by Annexin V-PE and 7-AAD staining based flow cytometry (reference value: 4.52%); format: functional; summary of the method: as §1
HepG2 [18] = assay: Inhibition of cell migration in human HepG2 cells at 10 nM measured after 24 hrs by inverted light microscopy method based wound healing assay relative to control; format: functional
Summary of the method: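 Confluent HepG2 monolayer (seeded 3 × 10⁵ cells/well) scratched with a pipette tip and washed with PBS. Incubated in serum-free DMEM with compound at 2.5, 5 or 10 nM for 24 h; CA-4 run in parallel, DMSO as vehicle. Wound imaged at 0 and 24 h by inverted microscope and compared with control.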

HepG2 [19] = assay: Induction of cell cycle arrest in human HepG2 cells assessed as accumulation in G1 phase at 10 nM incubated for 24 hrs by propidium iodide staining based flow cytometry (reference value: 60.76%); format: functional

Which Activity (HepG2 [1]) does the source give for CCOc1cccc(Nc2nn(C)c3c2Cc2cc(OCC)c(OCCCN)cc2-3)c1 here?
Its Activity is 30.66%.

What about the Activity [2] of the same compound?
Its Activity is 6.9%.

And the Activity (HepG2 [3])?
The Activity was “Active”.

What about the Activity (HepG2 [4]) of the same compound?
Its Activity is 3.53%.

What about the Activity (HepG2 [5]) of the same compound?
The Activity was 56.07%.

What about the Activity (HepG2 [6]) of the same compound?
Its Activity is 0.32%.

What about the Activity (Tubulin (Homo sapiens)) of the same compound?
Its Activity is “Active”.

And the Activity (HepG2 [7])?
Its Activity is 1.36%.

What about the IC50 [8] of the same compound?
The IC50 was 3700 nM.

And the Activity (HepG2 [9])?
The Activity was 0.43%.

What about the Activity (HepG2 [10]) of the same compound?
The Activity was 49.56%.

And the Activity (HepG2 [11])?
The Activity was 68%.

What about the GI50 (HepG2 [12]) of the same compound?
Its GI50 is 2.4 nM.

What about the Activity (HepG2 [13]) of the same compound?
The Activity was 9.75%.

And the Activity [14]?
The Activity was “Non-Toxic”.

And the Activity (HepG2 [15])?
The Activity was 19.78%.

And the Activity (HepG2 [16])?
Its Activity is 16.7%.

What about the Activity (HepG2 [17]) of the same compound?
The Activity was 14.5%.

What about the inhibition at 0.01 µM (HepG2 [18]) of the same compound?
Its inhibition at 0.01 µM is 58%.

What about the Activity (HepG2 [19]) of the same compound?
Its Activity is 17.07%.
